Results as given in ChEMBL document CHEMBL3232775, “Synthesis and evaluation of amide side-chain modified Agomelatine analogues as potential antidepressant-like agents” (Bioorg Med Chem Lett, 2014).
Active and inactive are the calls of the source. The calls are words filed in the database; no cut-off is given here.

Key:
[1] = Cytotoxicity against human HEK293 cells assessed as inhibitory rate at 80 uM after 24 hrs by MTT assay; assay type: cell-based; conditions: read-out: INH
Method in brief: (§1)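 Human normal liver L02 cells and human embryonic kidney 293 cells treated with compound at 80 μM for 24 h. Viability of untreated cells taken as 100%; inhibitory rate reported as mean ± SD of three independent experiments.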

[2] = Octanol-water partition coefficient, log P of the compound; assay type: physicochemical
PC-12 = test: Inhibition of corticosterone-induced rat PC12 cells lesions assessed as protection rate at 1.25 uM after 24 hrs by MTT assay; assay type: functional; design: scale not given: the % may be the effect or the level left
Method in brief: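 Rat PC12 cells injured with corticosterone and co-treated with compound at 1.25 μM, absorbance read 24 h after treatment. Protection rate = (A_d − A_c)/A_c × 100%, where A_c is the mean absorbance of corticosterone-only controls and A_d that of corticosterone plus compound. Six independent experiments, ± SD.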

[3] = Cytotoxicity against human L02 cells assessed as inhibitory rate at 80 uM after 24 hrs by MTT assay; assay type: cell-based; conditions: read-out: INH; method in brief: as §1
Mus musculus = test: Antidepressant activity in C57 mouse assessed as decrease in immobility time at 32 mg/kg, ip on days 2 to 15 by forced swimming test; assay type: functional, organism-based; design: dose 32 mg/kg

COc1ccc2cccc(CCNC(=O)CC3(CC(=O)O)CCCC3)c2c1
cytotoxicity at 24 h, 80 µM [1]: 13.4% | logP [2]: -1.17 | Activity (PC-12): -17.5% | cytotoxicity at 24 h, 80 µM [3]: 4.1%

COc1ccc2cccc(CCN3C(=O)C(C)=C(C)C3=O)c2c1
cytotoxicity at 24 h, 80 µM [1]: 9.6% | Activity (Mus musculus): Active | logP [2]: 1.53 | Activity (PC-12): 34.2% | cytotoxicity at 24 h, 80 µM [3]: 13.8%

COc1ccc2cccc(CCNC(=O)N3CCN(C)CC3)c2c1
cytotoxicity at 24 h, 80 µM [1]: 46.6% | logP [2]: 1.88 | Activity (PC-12): 13.6% | cytotoxicity at 24 h, 80 µM [3]: 20.1%

CNCCC(Oc1ccc(C(F)(F)F)cc1)c1ccccc1 (stereo not drawn) [FLUOXETINE]
Activity (PC-12): 19.7%

COc1ccc2cccc(CCNC(=O)CCC(=O)O)c2c1
cytotoxicity at 24 h, 80 µM [1]: 13.9% | logP [2]: 1.35 | Activity (PC-12): 11% | cytotoxicity at 24 h, 80 µM [3]: 3.1%

COc1ccc2cccc(CCNC(=O)/C=C/C(=O)O)c2c1
cytotoxicity at 24 h, 80 µM [1]: 33% | Activity (Mus musculus): inactive | logP [2]: 1.54 | Activity (PC-12): 23.2% | cytotoxicity at 24 h, 80 µM [3]: 3.4%

COc1ccc2cccc(CCNC(=O)N(C)CCO)c2c1
cytotoxicity at 24 h, 80 µM [1]: 7.1% | logP [2]: 1.12 | Activity (PC-12): -19.5% | cytotoxicity at 24 h, 80 µM [3]: 5.5%

COc1ccc2cccc(CCN3C(=O)C(Cl)=C(Cl)C3=O)c2c1
cytotoxicity at 24 h, 80 µM [1]: 17.2% | logP [2]: 1.99 | Activity (PC-12): -12.8% | cytotoxicity at 24 h, 80 µM [3]: 3.4%

CCN1CCN(C(=O)NCCc2cccc3ccc(OC)cc23)CC1
cytotoxicity at 24 h, 80 µM [1]: 3.9% | logP [2]: 1.35 | Activity (PC-12): -7.7% | cytotoxicity at 24 h, 80 µM [3]: 3.1%

COc1ccc2cccc(CCNC(=O)N3CCCC3)c2c1
cytotoxicity at 24 h, 80 µM [1]: 28.4% | logP [2]: -0.52 | Activity (PC-12): 9.8% | cytotoxicity at 24 h, 80 µM [3]: 19.3%

COc1ccc2cccc(CCNC(=O)N3CCN(C(=O)OC(C)(C)C)CC3)c2c1
cytotoxicity at 24 h, 80 µM [1]: 13.3% | logP [2]: 1.06 | Activity (PC-12): 6.3% | cytotoxicity at 24 h, 80 µM [3]: 3%

COc1ccc2cccc(CCNC(=O)CC(C)(C)CC(=O)O)c2c1
cytotoxicity at 24 h, 80 µM [1]: 34.1% | logP [2]: 1.75 | Activity (PC-12): 6.3% | cytotoxicity at 24 h, 80 µM [3]: 5.7%

COc1ccc2cccc(CCNC(C)=O)c2c1 [AGOMELATINE]
cytotoxicity at 24 h, 80 µM [1]: 26.6% | logP [2]: 1.62 | Activity (PC-12): 26.2% | cytotoxicity at 24 h, 80 µM [3]: 20.2%

COc1ccc2cccc(CCN3C(=O)CCC3=O)c2c1
cytotoxicity at 24 h, 80 µM [1]: 8.1% | logP [2]: 1.87 | Activity (PC-12): -16.8% | cytotoxicity at 24 h, 80 µM [3]: 8.5%

COc1ccc2cccc(CCN3C(=O)c4ccc(Br)cc4C3=O)c2c1
cytotoxicity at 24 h, 80 µM [1]: 11.5% | logP [2]: 2.57 | Activity (PC-12): -10.5% | cytotoxicity at 24 h, 80 µM [3]: 9.1%

COc1ccc2cccc(CCNC(=O)N3CCCCC3)c2c1
cytotoxicity at 24 h, 80 µM [1]: 16.6% | logP [2]: 2.81 | Activity (PC-12): -11.5% | cytotoxicity at 24 h, 80 µM [3]: 22.6%

COc1ccc2cccc(CCN3C(=O)CC(C)(C)CC3=O)c2c1
cytotoxicity at 24 h, 80 µM [1]: 41.9% | logP [2]: 2.78 | Activity (PC-12): -50.3% | cytotoxicity at 24 h, 80 µM [3]: 10.4%

COc1ccc2cccc(CCNC(=O)N3CCC(c4ccccc4)CC3)c2c1
cytotoxicity at 24 h, 80 µM [1]: 16.5% | logP [2]: 2.05 | Activity (PC-12): 2.5% | cytotoxicity at 24 h, 80 µM [3]: 8.6%

COc1ccc2cccc(CCNC(=O)N3CCC3)c2c1
cytotoxicity at 24 h, 80 µM [1]: 28.4% | logP [2]: 1.56 | Activity (PC-12): 15.7% | cytotoxicity at 24 h, 80 µM [3]: 18.4%

COc1ccc2cccc(CCNC(=O)/C(C)=C(\C)C(=O)O)c2c1
cytotoxicity at 24 h, 80 µM [1]: 13.2% | logP [2]: 2.01 | Activity (PC-12): 2.8% | cytotoxicity at 24 h, 80 µM [3]: 5.8%

COc1ccc2cccc(CCNC(=O)/C(Cl)=C(\Cl)C(=O)O)c2c1
cytotoxicity at 24 h, 80 µM [1]: 18.6% | logP [2]: 1.18 | Activity (PC-12): -8.4% | cytotoxicity at 24 h, 80 µM [3]: 3.8%
